Laboratory results as given in PubChem BioAssay.
The source made the active and inactive calls.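 Rule for the calls, unless noted: active = visually confirmed hit in the image check and inhibition above 20%; inconclusive = visually confirmed hit but inhibition not above 20%; inactive = no visual hit in the image check.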

Tests used:
[1] = inhibitors of TNFa-induced NFkB p65 translocation, primary screen, imaging, HUVEC, MLSMR starter and 10KST1 sets (AID 438;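 active = inhibition above 20% together with a positive visual image hit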;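 note: compound added about 3h40 before a 20 min TNFalpha stimulation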;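 for inhibition: signal is the nuclear over cytoplasmic p65 intensity ratio per well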); conditions: HUVEC TNFa-induced p65 nuclear translocation; cell count: measured here: nuclei count (cytotoxicity indicator), at 2.08 µM; inhibition: at 2 µM, stronger effect = higher value, 0% TNFa-plus-vehicle, 100% no-TNFa wells
[2] = reduction of polyQ htt aggregates in cells – imaging, exon1htt(103Q)mCFP cells, high-content imaging, primary screen (AID 483;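 active = visual image review flags a hit and inhibition of aggregation exceeds 20%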;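 note: compound exposure lasted 3 days before fixation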;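 for nuclei count: percent of the per-plate median nuclei count of sample wells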); conditions: exon1htt(103Q)mCFP cell line, aggregate imaging, at 2 µM; inhibition of aggregation: stronger effect = higher value; nuclei count: measured here: cell count, toxicity
[3] = endothelial E-selectin expression blockers – imaging, HUVEC, immunofluorescence, MLSMR starter and 10KST1 sets, primary screen (AID 487); conditions: HUVEC TNFalpha-induced E-selectin immunofluorescence imaging, at 2 µM; inhibition: stronger effect = higher value; nuclei count: measured here: cell number, toxicity;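 for inhibition: signal is fraction of cell area covered by stained E-selectin grains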;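 for nuclei count: 100% = median nuclei count of all wells on the same plate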
[4] = target: Voltage-gated potassium channel subunit beta-2 (Rattus norvegicus) (UniProt P62483); experiment: inhibitors of rat Kvbeta2 reductase activity – biochemical, NADPH fluorescence, primary screen (AID 622;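 active = fluorescence slope higher than the sample average by over 3 SD, cut at about -0.22 in these data, passing the limit was not always enough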;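 note: slope of raw intensity against log time taken from 70 to 1610 s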); conditions: recombinant KvBeta, 4-cyanobenzaldehyde reduction, at 10 µM, stronger effect = higher value
Voltage-gated potassium channel subunit beta-2 (Rattus norvegicus), sequence (P62483 whole entry, looked up): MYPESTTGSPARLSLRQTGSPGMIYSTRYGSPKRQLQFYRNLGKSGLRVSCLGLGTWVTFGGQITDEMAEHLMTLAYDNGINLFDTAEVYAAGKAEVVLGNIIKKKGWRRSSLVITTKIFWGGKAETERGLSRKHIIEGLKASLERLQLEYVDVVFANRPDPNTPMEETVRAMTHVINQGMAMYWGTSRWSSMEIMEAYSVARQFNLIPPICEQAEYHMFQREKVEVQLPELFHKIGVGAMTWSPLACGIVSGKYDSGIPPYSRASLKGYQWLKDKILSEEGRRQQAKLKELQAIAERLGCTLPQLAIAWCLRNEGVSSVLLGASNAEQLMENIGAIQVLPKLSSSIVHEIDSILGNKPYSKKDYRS

[5] = target: Voltage-gated potassium channel subunit beta-2 (Rattus norvegicus) (UniProt P62483); experiment: enhancers of rat Kvbeta2 NADPH turnover – biochemical, NADPH fluorescence, primary screen (AID 623;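 active = NADPH fluorescence slope more negative than the mean of all samples by about 3 SD, 99.7% confidence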;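 note: fluorescence intensity change per second fitted from 20 to 320 s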); conditions: Recombinant KvBeta, NADPH fluorescence decrease slope, 10 min; at 10 µM; stronger effect = lower value
[6] = target: Muscarinic acetylcholine receptor M4 (Homo sapiens) (UniProt P08173); experiment: M4-linked GIRK flux change, two-sided – cell-based, HEK293 M4/GIRK, thallium flux, BTC-AM, M4 allosteric agonist project, primary screen (AID 625;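 active = fluorescence slope after compound addition differing from the mean of all tested samples at 99.7% confidence, mostly higher but some lower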;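 note: thallium influx through GIRK channels coupled to M4 in HEK293 cells with BTC-AM dye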); conditions: at 10 µM, actives lie on both sides
Muscarinic acetylcholine receptor M4 (Homo sapiens), sequence (P08173 whole entry, looked up): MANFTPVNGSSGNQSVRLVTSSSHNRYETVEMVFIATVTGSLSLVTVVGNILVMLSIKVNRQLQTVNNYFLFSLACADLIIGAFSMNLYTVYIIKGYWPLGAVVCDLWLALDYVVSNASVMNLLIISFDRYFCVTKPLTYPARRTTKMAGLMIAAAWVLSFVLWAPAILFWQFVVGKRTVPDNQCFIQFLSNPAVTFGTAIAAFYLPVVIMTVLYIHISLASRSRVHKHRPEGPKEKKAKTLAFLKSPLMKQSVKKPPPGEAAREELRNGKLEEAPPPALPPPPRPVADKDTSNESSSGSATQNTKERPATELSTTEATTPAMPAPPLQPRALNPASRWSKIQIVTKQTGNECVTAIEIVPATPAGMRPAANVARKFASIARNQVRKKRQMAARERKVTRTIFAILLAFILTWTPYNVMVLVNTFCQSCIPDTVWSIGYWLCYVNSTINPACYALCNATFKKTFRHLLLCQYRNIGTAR
How it was run: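 assay system = HEK293 cells with M4 receptor and GIRK channels | medium = pH 7.3 thallium assay buffer | doses = 10 µM final, single point | timing = cells overnight at 37 °C, BTC-AM loading 1 h, reads 2 min total | signal = BTC-AM fluorescence, 1 Hz kinetic reads | read-out = post-addition slope, 15–24 s, of baseline-normalized fluorescence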

[7] = blockers of RIG-like receptor reporter activation – cell-based, Sendai virus stimulus, luciferase, 10K MLSCN set, TLR/RLR signaling modifier project, primary screen (AID 602276;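 active = inhibition at or above 50% at 10 µM; inactive = inhibition below 50%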;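 note: firefly luciferase from ISG56 promoter only with Renilla not read in this screen; 0% = Sendai virus plus DMSO and 100% = medium plus DMSO without virus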); conditions: HEK293 RL24 IRF3 luciferase reporter, at 10 µM, stronger effect = higher value
[8] = TLR3 IRF3 reporter activation blockers – cell-based, poly I:C stimulus, luciferase, 10K MLSCN set, primary screen (AID 602277;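 active = inhibition of the reporter signal at or above 50%; inactive = inhibition below 50%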); conditions: HEK293-TLR3 RL24 IRF3 luciferase reporter, at 10 µM, stronger effect = higher value

Compound | cell count [1] | inhibition [1] | inhibition of aggregation [2] | nuclei count [2] | inhibition [3] | nuclei count [3] | fluorescence slope [4] | NADPH fluorescence slope [5] | fluorescence slope [6] | inhibition [7] | inhibition [8]
O=C(NC1(C(F)(F)F)NC(=O)N(Cc2ccco2)C1=O)c1cccnc1 (stereo not drawn) | 495 | 1.8% (inactive) | 1.2% (inactive) | 104% | -26.5% (inactive) | 122% | -0.461 (inactive) | -8.5e-05 (inactive) | 0.00405 (inactive) | 9.43% (inactive) | 12.8% (inactive)
CCOc1ccc(OCC)c(NC(=O)C2CCN(S(=O)(=O)c3cnc[nH]3)CC2)c1 | 377 | -1.3% (inactive) | -15.6% (inactive) | 101% | 22.9% (inactive) | 80.4% | -0.572 (inactive) | -2.9e-05 (inactive) | 0.00665 (inactive) | 4.79% (inactive) | 10.8% (inactive)
COC(=O)c1ccccc1NC(=O)Nc1cccs1 | 567 | -11.5% (inactive) | -4.6% (inactive) | 96.1% | -29.5% (inactive) | 110% | -0.425 (inactive) | -9.4e-05 (inactive) | 0.00583 (inactive) | 10.3% (inactive) | 11.6% (inactive)
COc1ccc(Cl)cc1NC(=O)c1oc(C)nc1C | 555 | -0.7% (inactive) | -0.3% (inactive) | 97.4% | -1% (inactive) | 108% | -0.35 (inactive) | -4.4e-05 (inactive) | 0.00568 (inactive) | 25.6% (inactive) | 42.6% (inactive)
COc1cccc(OC)c1C(=O)Nc1cccc(C(C)=O)c1 | 734 | -11.6% (inactive) | 19.3% (inactive) | 95.5% | 15.5% (inactive) | 104% | -0.53 (inactive) | -1.1e-05 (inactive) | 0.00451 (inactive) | 12.1% (inactive) | 27.4% (inactive)
CCc1nnc(NC(=O)C2CCN(c3nccc(C)n3)CC2)s1 | 533 | 0.5% (inactive) | 0.2% (inactive) | 103% | -13.3% (inactive) | 96.9% | -0.317 (inactive) | -3.6e-05 (inactive) | 0.00544 (inactive) | 11% (inactive) | 14.7% (inactive)
COc1ccc2cnn(-c3ccccc3)c(=O)c2c1OC | 342 | -1.2% (inactive) | -8.5% (inactive) | 107% | 35.5% (inactive) | 109% | -0.549 (inactive) | -7.6e-05 (inactive) | 0.00377 (inactive) | -4.11% (inactive) | -25.4% (inactive)
O=C(CCC(=O)N1CCN(S(=O)(=O)c2ccccc2)CC1)c1cccs1 | 633 | -1.3% (inactive) | -22.1% (inactive) | 102% | -176% (inactive) | 153% | -0.568 (inactive) | -7e-05 (inactive) | 0.00592 (inactive) | -5.43% (inactive) | -3.56% (inactive)
O=C(NC1CCCC1)c1cc(-c2cccs2)on1 | 443 | -5.1% (inactive) | -2.2% (inactive) | 99.3% | 16.1% (inactive) | 105% | -0.441 (inactive) | -2.8e-06 (inactive) | 0.00483 (inactive) | -40.4% (inactive) | -146% (inactive)
O=C(Nc1cccc(C(=O)N2CCOCC2)c1)c1cccnc1 | 282 | -15.4% (inactive) | -7.7% (inactive) | 106% | -25.3% (inactive) | 116% | -0.546 (inactive) | -0.000161 (inactive) | 0.00393 (inactive) | -1.23% (inactive) | 0.71% (inactive)
Cc1c(C(=O)O)oc2ccc(S(=O)(=O)NCc3ccccc3)cc12 | 675 | -4.8% (inactive) | 21.7% (inactive) | 108% | -38.4% (inactive) | 110% | -0.432 (inactive) | 4.7e-05 (inactive) | 0.00586 (inactive) | -0.0664% (inactive) | 11.8% (inactive)
COc1ccccc1NC(=O)c1ccc(NC(=O)CSc2nnnn2C)cc1 | 253 | -3.2% (inactive) | -0.5% (inactive) | 85.1% | -63% (inactive) | 100% | -0.385 (inactive) | -7.2e-05 (inactive) | 0.00533 (inactive) | 12.1% (inactive) | 25.6% (inactive)
COCCn1cc(C(=O)NCCCN2CCC(C)CC2)c2c3ccccc3n(C)c2c1=O | 493 | 2.1% (inactive) | -2.6% (inactive) | 110% | -38.5% (inactive) | 115% | -0.562 (inactive) | -5.2e-05 (inactive) | 0.00626 (inactive) | 0.372% (inactive) | 16.6% (inactive)
CCOC(=O)N1CCN(c2cc3[nH]c(=S)[nH]c3cc2F)CC1 | 792 | 0% (inactive) | -5.7% (inactive) | 104% | -135% (inactive) | 136% | -0.525 (inactive) | -2.4e-05 (inactive) | 0.00501 (inactive) | 17.8% (inactive) | 20.8% (inactive)
COc1ccc(C2=Nn3c(nnc3-c3cccnc3)SC2)cc1 | 367 | -0.8% (inactive) | 6.7% (inactive) | 104% | 25.5% (inactive) | 109% | -0.464 (inactive) | 1.1e-05 (inactive) | 0.00808 (inactive) | 5.59% (inactive) | 7.82% (inactive)
Cc1ccc2nc(NC(=O)C3CCN(S(=O)(=O)c4cccc5nsnc45)CC3)sc2c1 | 540 | 0% (inactive) | -1.9% (inactive) | 105% | 38.3% (inactive) | 100% | -0.414 (inactive) | -9.1e-05 (inactive) | 0.00593 (inactive) | -4.97% (inactive) | -45% (inactive)
Brc1ccc(C2=Nn3c(nnc3-c3ccncc3)SC2)cc1 | 369 | 2.2% (inactive) | -12.9% (inactive) | 123% | -12.7% (inactive) | 117% | -0.544 (inactive) | 3.4e-05 (inactive) | 0.00451 (inactive) | 13.7% (inactive) | 0.85% (inactive)
CCOc1cc(C(=O)N2CCN(c3ccccc3)CC2)cc(OCC)c1OCC | 284 | 14.5% (inactive) | 39.7% (active) | 88.2% | 11.1% (inactive) | 90.3% | -0.559 (inactive) | -2.8e-05 (inactive) | 0.00369 (inactive) | 12.4% (inactive) | 15.3% (inactive)
CCOC(=O)c1sc(NC(=O)CSc2nnc(-c3ccco3)n2CC)c(C(=O)OCC)c1C | 696 | -10.9% (inactive) | -26.7% (inactive) | 104% | -27.8% (inactive) | 92.7% | -0.565 (inactive) | -3.7e-05 (inactive) | 0.00558 (inactive) | -9.39% (inactive) | -38.2% (inactive)
COc1ccc(-n2ncc3c(NCc4ccccn4)ncnc32)cc1 | 463 | -1.9% (inactive) | 7.6% (inactive) | 94% | 14.4% (inactive) | 102% | -0.541 (inactive) | -4e-05 (inactive) | 0.0051 (inactive) | -12.7% (inactive) | -61.6% (inactive)
CN(C(=O)c1ccncc1)C1CC(C)(C)N(O)C(C)(C)C1 | 344 | 2.8% (inactive) | -9.8% (inactive) | 103% | -67.4% (inactive) | 119% | -0.592 (inactive) | -2.2e-05 (inactive) | 0.00587 (inactive) | -0.539% (inactive) | 8.86% (inactive)
CCCn1c(=O)c2ccccc2n2c(SCc3cc(=O)n4ccsc4n3)nnc12 | 556 | -10.8% (inactive) | -7% (inactive) | 90.4% | -8.3% (inactive) | 136% | -0.479 (inactive) | 1.9e-05 (inactive) | 0.00554 (inactive) | 1.22% (inactive) | 12% (inactive)
COc1ccccc1NC(=O)N1c2ccc(F)cc2CCC1C (stereo not drawn) | 407 | -2.5% (inactive) | 2.1% (inactive) | 108% | -58.6% (inactive) | 111% | -0.567 (inactive) | -5e-06 (inactive) | 0.00635 (inactive) | 16.7% (inactive) | 24.1% (inactive)
CC(=O)N1CCc2cc(S(=O)(=O)CCC(=O)N3CCN(C(=O)c4ccco4)CC3)ccc21 | 519 | 2.2% (inactive) | 7.5% (inactive) | 105% | -51.9% (inactive) | 116% | -0.413 (inactive) | -4e-05 (inactive) | 0.00737 (inactive) | 12.3% (inactive) | 17.8% (inactive)
CCc1ccc2oc(-c3cc(N)ccc3Cl)nc2c1 | 563 | -33.7% (inactive) | 3% (inactive) | 98.1% | -53.6% (inactive) | 110% | -0.298 (inactive) | 8.8e-06 (inactive) | 0.006 (inactive) | -31.8% (inactive) | -60.1% (inactive)
COc1nc(N2CCOCC2)nc(-n2cccc2)n1 | 534 | -4.1% (inactive) | 3% (inactive) | 99.6% | 52.3% (inactive) | 80.1% | -0.547 (inactive) | -7.1e-05 (inactive) | 0.00492 (inactive) | 2.29% (inactive) | 4.71% (inactive)
O=C(O)C1CSC2c3ccccc3C(=O)N12 (stereo not drawn) | 729 | -4.7% (inactive) | -3.2% (inactive) | 96.3% | -66.8% (inactive) | 107% | -0.577 (inactive) | -6.7e-06 (inactive) | 0.00676 (inactive) | 11.2% (inactive) | 19% (inactive)
CCc1nnc(NC(=O)CSc2nc3ccccc3s2)s1 | 604 | 7.1% (inactive) | -5.7% (inactive) | 100% | -44% (inactive) | 112% | -0.472 (inactive) | -5.3e-05 (inactive) | 0.00516 (inactive) | 11.9% (inactive) | 12.6% (inactive)
